In ChEMBL document CHEMBL4014308, “Amphiphilic Tobramycin-Lysine Conjugates Sensitize Multidrug Resistant Gram-Negative Bacteria to Rifampicin and Minocycline” (J Med Chem, 2017) one finds Activity, MIC and Ratio data, which are given here for two compounds.

Assay type in all cases: functional
Test [1] deals with Pseudomonas aeruginosa. The test is described as follows: Disruption of proton motive force in Pseudomonas aeruginosa PAO1 cytoplasmic membrane assessed as repression of bacterial swimming motility at sub-MIC after 20 hrs. The method in brief:
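Swim plates of 0.3% agar with tryptone 5 g/L and NaCl 2.5 g/L, agent mixed into the medium and plates dried 2 h. PAO1 at 1.0 McFarland in 0.85% saline was point-inoculated at the center, and plates incubated 20 h at 37 °C before swim diameter was imaged.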

The subject of test [2] is Pseudomonas aeruginosa. The test is described as follows: Antibacterial activity against multidrug/extremely drug-resistant/colistin-susceptible Pseudomonas aeruginosa isolate P264-104354 after 18 hrs by microtiter dilution assay. The method in brief: (§1)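 Broth microdilution following CLSI guidelines. An overnight culture was adjusted to 0.5 McFarland in saline, then diluted 1:50 in Mueller-Hinton broth. This inoculum was added in equal volume to 2-fold serial dilutions of agent in MHB and incubated 18 h at 37 °C. MIC was the lowest concentration with no visible growth.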

In test [3] the test system is Pseudomonas aeruginosa. Nature of the test: Antibacterial activity against multidrug/extremely drug-resistant/colistin-susceptible Pseudomonas aeruginosa isolate 101885 after 18 hrs by microtiter dilution assay. The method in brief: as §1
Test [4] concerns Pseudomonas aeruginosa. The test is described as follows: Antibacterial activity against multidrug/extremely drug-resistant/colistin-susceptible Pseudomonas aeruginosa isolate 100036 after 18 hrs by microtiter dilution assay. The method in brief: as §1
The test system of test [5] is Pseudomonas aeruginosa. Nature of the test: Induction of outer membrane permeabilization in Pseudomonas aeruginosa PAO1 at 32 ug/ml after 30 mins by CFDASE staining based fluorescence assay. The method in brief:
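Log-phase PAO1 washed in PBS, brought to OD600 0.5 and loaded with 100 µM CFDASE for 30 min at 37 °C, then washed. Cells were exposed to agent for 30 min at 37 °C and supernatant fluorescence read at 488/520 nm. Untreated cells were subtracted; 1% Triton X-100 served as positive control.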

Test [6] relates to Pseudomonas aeruginosa. The test is described as follows: Antibacterial activity against multidrug/extremely drug-resistant/colistin-resistant Pseudomonas aeruginosa isolate 91433 after 18 hrs by microtiter dilution assay. The method in brief:
as §1

Test [7] deals with Pseudomonas aeruginosa. The test is described as follows: Antibacterial activity against Pseudomonas aeruginosa PAO1 assessed as ratio of MIC after 25 serial passages to MIC before 25 serial passages by microtiter dilution assay. In a few lines:
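Sequential passaging of wild-type PAO1 with single drugs or drug combinations. MIC was tested in MHB for 18 h. Cells from the well at half the MIC were adjusted to 0.5 McFarland in saline, diluted 1:50 in fresh MHB and used for the next MIC test. This was repeated for 25 passages, and the fold change in MIC was plotted against passage number.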

Test [8] has as its system Pseudomonas aeruginosa. The test is described as follows: Potentiation of rifampicin-induced antibacterial activity against Pseudomonas aeruginosa PAO1 at 4 ug/ml after 18 hrs by checkerboard assay. The method in brief: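 Checkerboard in MHB with a 10 × 7 matrix: antibiotic serially diluted along one axis, adjuvant along the other. Inoculum was a 1:50 dilution of a 0.5 McFarland suspension, incubated 18 h at 37 °C and read on a plate reader. Each FIC is the concentration in a no-growth well divided by the MIC alone; FIC index is their sum, with ≤0.5 taken as synergy.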

Test [9] concerns Pseudomonas aeruginosa. The test is described as follows: Antibacterial activity against multidrug/extremely drug-resistant/colistin-resistant Pseudomonas aeruginosa isolate 101243 after 18 hrs by microtiter dilution assay. In a few lines: as §1
The test system of test [10] is Pseudomonas aeruginosa. Nature of the test: Antibacterial activity against Pseudomonas aeruginosa PAO1 after 18 hrs by microtiter dilution assay. The method in brief:
as §1

Test [11] concerns Pseudomonas aeruginosa. Nature of the test: Antibacterial activity against multidrug/extremely drug-resistant/colistin-susceptible Pseudomonas aeruginosa isolate P259-96918 after 18 hrs by microtiter dilution assay. The method in brief:
as §1

The subject of test [12] is Pseudomonas aeruginosa. The test is described as follows: Potentiation of novobiocin-induced antibacterial activity against Pseudomonas aeruginosa PAO1 at 4 ug/ml after 18 hrs by checkerboard assay.
The subject of test [13] is Pseudomonas aeruginosa. The test is described as follows: Antibacterial activity against multidrug/extremely drug-resistant/colistin-susceptible Pseudomonas aeruginosa isolate P262-101856 after 18 hrs by microtiter dilution assay. In a few lines: as §1
Test [14] concerns Pseudomonas aeruginosa. Nature of the test: Induction of cytoplasmic membrane depolarization in Pseudomonas aeruginosa PAO1 up to 300 secs by diSC3-5 staining based fluorescence assay. In a few lines: (§2)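 Mid-log PAO1 washed in 5 mM HEPES pH 7.4 with 20 mM glucose and resuspended to OD600 0.05. Cells were loaded with 0.2 mM EDTA and 0.4 µM diSC3-5 for 2 h at 37 °C in the dark, then equilibrated with 100 mM KCl for 30 min. Agent was added and fluorescence followed at 622/670 nm; agents tested at 32 µg/mL.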

The subject of test [15] is Staphylococcus aureus. The test is described as follows: Antibacterial activity against Staphylococcus aureus ATCC 29213 after 24 hrs by […] dilution method. The note with it: ATCC 29213, 24 h.
Another test deals with Enterococcus faecalis. The test is described as follows: Antibacterial activity against Enterococcus faecalis ATCC 29212 after 24 hrs by […] dilution method. The note with it: ATCC 29212, 24 h.
Test [16] has as its system Escherichia coli. Nature of the test: Antibacterial activity against gentamicin/tobramycin/ciprofloxacin-resistant Escherichia coli isolate CANWARD-2011 97615 harboring AAC3-2A after 24 hrs by […] dilution method. Particulars: isolate CANWARD-2011 97615, 24 h.
The subject of test [17] is Pseudomonas aeruginosa. The test is described as follows: Antibacterial activity against Pseudomonas aeruginosa ATCC 27853 after 24 hrs by […] dilution method. The note with it: ATCC 27853, 24 h.
Test [18] deals with Escherichia coli. Nature of the test: Antibacterial activity against Escherichia coli ATCC 25922 after 24 hrs by […] dilution method. Particulars: ATCC 25922, 24 h.
Test [19] relates to Staphylococcus epidermidis. Nature of the test: Antibacterial activity against methicillin-resistant Staphylococcus epidermidis isolate CAN-ICU 61589 after 24 hrs by […] dilution method. The note with it: isolate CAN-ICU 61589, 24 h.
Test [20] concerns Pseudomonas aeruginosa. The test is described as follows: Antibacterial activity against gentamicin/tobramycin-resistant Pseudomonas aeruginosa isolate CANWARD-2011 96846 after 24 hrs by […] dilution method. Particulars: isolate CANWARD-2011 96846, 24 h.
The subject of test [21] is Staphylococcus aureus. Nature of the test: Antibacterial activity against methicillin resistant Staphylococcus aureus ATCC 33592 after 24 hrs by […] dilution method. Particulars: ATCC 33592, 24 h.
For test [22], the system named is Stenotrophomonas maltophilia. Nature of the test: Antibacterial activity against Stenotrophomonas maltophilia isolate CAN-ICU 62584 after 24 hrs by […] dilution method. The note with it: isolate CAN-ICU 62584, 24 h.
The test system of test [23] is Pseudomonas aeruginosa. Nature of the test: Induction of cytoplasmic membrane depolarization in Pseudomonas aeruginosa PAO1 up to 1200 secs by diSC3-5 staining based fluorescence assay. In a few lines: as §2
In test [24] the test system is Pseudomonas aeruginosa. The test is described as follows: Synergistic antibacterial activity against Pseudomonas aeruginosa PAO1 after 18 hrs in presence of minocycline by checkerboard assay. In a few lines: (§3)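 Checkerboard in MHB: antibiotic diluted along one axis and adjuvant along the other (10 × 7 matrix). Inoculum was a 1:50 dilution in MHB of a 0.5 McFarland saline suspension; incubated 18 h at 37 °C. Each FIC = concentration in the no-growth well divided by the MIC alone; FIC index = sum of both FICs. ≤0.5 synergy, 0.5–4 no interaction, ≥4 antagonism.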

A further test relates to Acinetobacter baumannii. Nature of the test: Antibacterial activity against Acinetobacter baumannii isolate CAN-ICU 63169 after 24 hrs by […] dilution method. The note with it: isolate CAN-ICU 63169, 24 h.
The subject of a further test is Klebsiella pneumoniae. Nature of the test: Antibacterial activity against Klebsiella pneumoniae ATCC 13883 after 24 hrs by […] dilution method. Particulars: ATCC 13883, 24 h.
The test system of test [25] is Staphylococcus epidermidis. Nature of the test: Antibacterial activity against methicillin-susceptible Staphylococcus epidermidis isolate CANWARD-2008 81388 after 24 hrs by […] dilution method. Particulars: isolate CANWARD-2008 81388, 24 h.
The test system of test [26] is Escherichia coli. The test is described as follows: Antibacterial activity against amikacin-resistant Escherichia coli isolate CAN-ICU 63074 after 24 hrs by […] dilution method. The note with it: isolate CAN-ICU 63074, 24 h.
For another test, the system named is Streptococcus pneumoniae. The test is described as follows: Antibacterial activity against Streptococcus pneumoniae ATCC 49619 after 24 hrs by […] dilution method. Particulars: ATCC 49619, 24 h.
Test [27] deals with Escherichia coli. Nature of the test: Antibacterial activity against gentamicin-resistant Escherichia coli isolate CAN-ICU 61714 after 24 hrs by […] dilution method. The note with it: isolate CAN-ICU 61714, 24 h.
Test [28] relates to Pseudomonas aeruginosa. Nature of the test: Synergistic antibacterial activity against Pseudomonas aeruginosa PAO1 after 18 hrs in presence of rifampicin by checkerboard assay. The method in brief: as §3
Test [29] has as its system Pseudomonas aeruginosa. The test is described as follows: Antibacterial activity against gentamicin-resistant Pseudomonas aeruginosa isolate CAN-ICU 62308 after 24 hrs by […] dilution method. The note with it: isolate CAN-ICU 62308, 24 h.
The test system of the next test is Enterococcus faecium. The test is described as follows: Antibacterial activity against Enterococcus faecium ATCC 27270 after 24 hrs by […] dilution method. The note with it: ATCC 27270, 24 h.

Values after ≈ are worked out from the molar mass of the structure shown. Active and inactive are the calls of the source. The calls are words filed in the database; no cut-off is given here. Some results are limits rather than exact numbers.

As for COLISTIN, the outcome in the test on Pseudomonas aeruginosa [1], in the test on Pseudomonas aeruginosa [5], in the test with Pseudomonas aeruginosa [8] and in the test on Pseudomonas aeruginosa [12] was Active. Besides, the MIC in the test with Pseudomonas aeruginosa [2] is 4 µg/mL; with Pseudomonas aeruginosa [3] it was 0.5 µg/mL; in the test with Pseudomonas aeruginosa [4] it was 2 µg/mL; against Pseudomonas aeruginosa [6], 4 µg/mL; against Pseudomonas aeruginosa [9], more than 1020 µg/mL; against Pseudomonas aeruginosa [10], 1 µg/mL. Further, the figures for the minimal inhibitory concentration (MIC) in the test on Pseudomonas aeruginosa [11] and with Pseudomonas aeruginosa [13] were 0.5 µg/mL and 2 µg/mL, respectively. Further, in the test with Pseudomonas aeruginosa [7], the Ratio was determined as 1024. Moreover, the Activity result in the test with Pseudomonas aeruginosa [14] was “Dose-dependent effect”.

Regarding `NC[C@H]1O[C@H](O[C@H]2[C@H](O)[C@@H](O[C@H]3O[C@H](CO)[C@@H](O)[C@H](N)[C@H]3O)[C@H](N)C[C@@H]2N)[C@H](N)C[C@@H]1O` [TOBRAMYCIN], the minimum inhibitory concentration (MIC) against Staphylococcus aureus [15] is not above 0.25 µg/mL; against Enterococcus faecalis, 8 µg/mL (≈ 17.1 µM); against Escherichia coli [16], 128 µg/mL (≈ 274 µM); in the test with Pseudomonas aeruginosa [17], 0.5 µg/mL (≈ 1.07 µM); in the test on Escherichia coli [18], 0.5 µg/mL (≈ 1.07 µM); with Pseudomonas aeruginosa [2] (isolate P264-104354, 18 h), 128 µg/mL (≈ 274 µM). Besides, the minimum inhibitory concentration (MIC) in test [19] is 1 µg/mL (≈ 2.14 µM); with Pseudomonas aeruginosa [20], 256 µg/mL (≈ 548 µM); with Pseudomonas aeruginosa [3] (isolate 101885, 18 h), 0.25 µg/mL (≈ 0.535 µM); in the test on Pseudomonas aeruginosa [4] (isolate 100036, 18 h) it was 64 µg/mL (≈ 137 µM); with Staphylococcus aureus [21], not above 0.25 µg/mL; in test [22], more than 512 µg/mL. For the same compound, the minimum inhibitory concentration (MIC) is 8 µg/mL (≈ 17.1 µM) against Pseudomonas aeruginosa [6] (isolate 91433, 18 h); 32 µg/mL (≈ 68.4 µM) with Acinetobacter baumannii; not above 0.25 µg/mL with Klebsiella pneumoniae; not above 0.25 µg/mL in [25]; 256 µg/mL (≈ 548 µM) against Pseudomonas aeruginosa [9] (isolate 101243, 18 h); 8 µg/mL (≈ 17.1 µM) with Escherichia coli [26]. For the same compound, the MIC with Streptococcus pneumoniae came out at 2 µg/mL (≈ 4.28 µM); against Escherichia coli [27], 8 µg/mL (≈ 17.1 µM); against Pseudomonas aeruginosa [29], 16 µg/mL (≈ 34.2 µM); in the test with Enterococcus faecium it was 8 µg/mL (≈ 17.1 µM); against Pseudomonas aeruginosa [10] (PAO1, 18 h) it was 0.25 µg/mL (≈ 0.535 µM); in the test on Pseudomonas aeruginosa [11] (isolate P259-96918, 18 h) it was 128 µg/mL (≈ 274 µM). This compound also returned an MIC against Pseudomonas aeruginosa [13] (isolate P262-101856, 18 h) of 512 µg/mL (≈ 1100 µM). Also, the Activity entry in the test on Pseudomonas aeruginosa [23] was “Dose-dependent effect”. Besides, the result in the test with Pseudomonas aeruginosa [24] and with Pseudomonas aeruginosa [28] was inactive. The Ratio in the test with Pseudomonas aeruginosa [7] turned out to be 256.
